# Legend:
# ACHN = experiment: Inhibition of growth of renal cancer ACHN cell line; type: functional; conditions: Homo sapiens, read-out: ED50 (the source's name)
# Summary of the method: (§1)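 Human tumour cell lines plated and grown 24 h in a CO2 incubator, then exposed to compound for 96 or 4 h. Cells counted by hemocytometer. IC50 is the concentration giving 50% reduction in cell number versus untreated control.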
# A549 = experiment: Inhibition of growth of lung non-small cell carcinoma A-549 cell line; type: functional; conditions: Homo sapiens, read-out: ED50 (the source's name)
# Summary of the method: (§2)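 Cells were seeded and cultured for 24 h, then exposed to drug for 96 or 4 h. Cells were counted by hemocytometer. IC50 is the concentration giving a 50% reduction in cell number relative to control.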
# [1] = Inhibition of growth of colon carcinoma COLO 2-1 cell line; type: functional; conditions: Homo sapiens, read-out: ED50 (the source's name); summary of the method: as §2
# COLO 320DM [2] = experiment: Inhibition of growth of colon cancer COLO 320DM cell line; type: functional; conditions: Homo sapiens, read-out: ED50 (the source's name); summary of the method: as §2
# Homo sapiens = organism: Homo sapiens; experiment: Inhibition of growth of hepatoma HLE cell line; type: functional; conditions: read-out: ED50 (the source's name); summary of the method: as §2
# [3] = Inhibition of growth of renal cancer G-402 cell line; type: functional; conditions: Homo sapiens, read-out: ED50 (the source's name); summary of the method: as §1
# [4] = Inhibition of growth of hepatoma HLF cell line; type: functional; conditions: Homo sapiens, read-out: ED50 (the source's name); summary of the method: as §2
# L1210 [5] = experiment: The number of mice survived for 30 days at the dose of 2.5 (mg/kg/day); type: functional, Mus musculus
# L1210 [6] = experiment: Antitumor activity in vivo expressed as the percentage increase in life span at the dose of 2.5 (mg/kg/day); type: functional, Mus musculus
# [7] = system: Lewis lung carcinoma cell line; experiment: Increased life span at the dose of 0.77 (mg/kg/day); type: functional, Mus musculus
# [8] = system: Lewis lung carcinoma cell line; experiment: Increased life span at the dose of 1.3 (mg/kg/day); type: functional, Mus musculus
# [9] = system: Lewis lung carcinoma cell line; experiment: Increased life span at the dose of 2.3 (mg/kg/day); type: functional, Mus musculus
# [10] = system: Lewis lung carcinoma cell line; experiment: Increased life span at the dose of 4 (mg/kg/day) (number of survivors); type: functional, Mus musculus
# [11] = system: Lewis lung carcinoma cell line; experiment: Increased life span at the dose of 7 (mg/kg/day); type: functional, Mus musculus
# [12] = system: Lewis lung carcinoma cell line; experiment: Mean body weight change after inoculation of 3.2 x 10 e 5 cells iv and administration of compounds iv from days 1-5 at the dose of 0.77 (mg/kg/day); type: functional, Mus musculus
# Summary of the method: (§3)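 Male BDF1 mice (5 weeks) given 3.2 x 10^5 Lewis lung carcinoma cells iv on day 0, then dosed iv on days 1–5. Seven mice per group, 14 controls. Mean body weight change (g) taken from day 0 to day 6.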
# [13] = system: Lewis lung carcinoma cell line; experiment: Mean body weight change after inoculation of 3.2 x 10 e 5 cells iv and administration of compounds iv from days 1-5 at the dose of 2.3 (mg/kg/day); type: functional, Mus musculus; summary of the method: as §3
# [14] = system: Lewis lung carcinoma cell line; experiment: Percentage inhibition of tumor growth at the Lewis lung dose of 1.3 (mg/kg/ day); type: functional, Mus musculus
# Summary of the method: (§4)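 Lewis lung carcinoma fragments (2 mm3) implanted sc into male BDF1 mice (5 weeks) on day 0. Compound given iv on days 4–8, in saline or saline with 3.5% DMSO and 6.5% Tween 80. Seven mice per group, 10 controls. Percent inhibition from mean tumour weight versus control on day 17; p<0.05, 0.01 or 0.001 versus control.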
# [15] = system: Lewis lung carcinoma cell line; experiment: Percentage inhibition of tumor growth at the Lewis lung dose of 2.3 (mg/kg/ day); type: functional, Mus musculus; summary of the method: as §4
# [16] = system: Lewis lung carcinoma cell line; experiment: Percentage inhibition of tumor growth at the Lewis lung dose of 4 (mg/kg/ day); type: functional, Mus musculus; summary of the method: as §4
# [17] = system: Lewis lung carcinoma cell line; experiment: Mean body weight change after inoculation of 3.2 x 10 e 5 cells iv and administration of compounds iv from days 1-5 at the dose of 4 (mg/kg/day); type: functional, Mus musculus; summary of the method: as §3
# [18] = system: Lewis lung carcinoma cell line; experiment: Mean body weight change after inoculation of 3.2 x 10 e 5 cells iv and administration of compounds iv from days 1-5 at the dose of 7 (mg/kg/day); type: functional, Mus musculus; summary of the method: as §3
# P388 [19] = experiment: Cytotoxicity against P388 leukemia; type: functional, cell-based; conditions: Mus musculus
# P388 [20] = experiment: Antitumor activity in vivo expressed as the percentage increase in life span at the P388 dose of 0.8 (mg/kg/day); type: functional, Mus musculus
# Summary of the method: (§5)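 P388 leukaemia, 1 × 10^6 cells given sc to male CDF1 mice (5 weeks old) on day 0. Drug was dosed iv on days 1–5 in saline with 3.5% DMSO and 6.5% Tween 80. Groups had 7 mice; controls had 10. ILS was calculated from mean survival time of treated versus control mice, excluding 30-day survivors.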
# P388 [21] = experiment: Antitumor activity in vivo expressed as the percentage increase in life span at the P388 dose of 1.3 (mg/kg/day); type: functional, Mus musculus; summary of the method: as §5
# P388 [22] = experiment: Antitumor activity in vivo expressed as the percentage increase in life span at the P388 dose of 2.3 (mg/kg/day); type: functional, Mus musculus; summary of the method: as §5
# [23] = Inhibition of growth of lung non-small cell carcinoma PC-7 cell line; type: functional; conditions: Homo sapiens, read-out: ED50 (the source's name); summary of the method: as §2
# [24] = Inhibition of growth of lung small cell carcinoma RERF-LC-MA cell line; type: functional; conditions: Homo sapiens; read-out: ED50 (the source's name); summary of the method: as §2
# SBC-3 = experiment: Inhibition of growth of lung small cell carcinoma SBC-3 cell line; type: functional; conditions: Homo sapiens, read-out: ED50 (the source's name); summary of the method: as §1
# [25] = Inhibition of DNA topoisomerase II from rat liver measured as 50% reduction in the amount of minicircle DNA relative to the control
# Tubulin = Tubulin (Bos taurus, UniProt Q6B856+Q862L2+Q862F3); experiment: Drug concentration needed to produce a 50% reduction of bovine brain tubulin polymerization relative to the control
# COLO 320DM [26] = experiment: Inhibition of growth of colon carcinoma COLO 320DM cell line; type: functional; conditions: Homo sapiens, read-out: ED50 (the source's name); summary of the method: as §2
# L1210 [27] = experiment: The number of mice survived for 30 days at the dose of 1.3 (mg/kg/day); type: functional, Mus musculus
# L1210 [28] = experiment: Antitumor activity in vivo expressed as the percentage increase in life span at the dose of 1.3 (mg/kg/day); type: functional, Mus musculus
# [29] = system: Lewis lung carcinoma cell line; experiment: Increased life span at the lewis lung dose of 0.25 (mg/kg/day); type: functional, Mus musculus
# [30] = system: Lewis lung carcinoma cell line; experiment: Increased life span at the lewis lung dose of 0.44 (mg/kg/day); type: functional, Mus musculus
# [31] = system: Lewis lung carcinoma cell line; experiment: Increased life span at the lewis lung dose of 0.77 (mg/kg/day); type: functional, Mus musculus
# [32] = system: Lewis lung carcinoma cell line; experiment: Increased life span at the lewis lung dose of 1.3 (mg/kg/day); type: functional, Mus musculus
# [33] = system: Lewis lung carcinoma cell line; experiment: Mean body weight change after inoculation of 3.2 x 10 e 5 cells iv and administration of compounds iv from days 1-5 at the dose of 0.25 (mg/kg/day); type: functional, Mus musculus; summary of the method: as §3
# [34] = system: Lewis lung carcinoma cell line; experiment: Mean body weight change after inoculation of 3.2 x 10 e 5 cells iv and administration of compounds iv from days 1-5 at the dose of 0.44 (mg/kg/day); type: functional, Mus musculus; summary of the method: as §3
# [35] = system: Lewis lung carcinoma cell line; experiment: Mean body weight change after inoculation of 3.2 x 10 e 5 cells iv and administration of compounds iv from days 1-5 at the dose of 1.3 (mg/kg/day); type: functional, Mus musculus; summary of the method: as §3
# P388 [36] = experiment: Antitumor activity in vivo expressed as the percentage increase in life span at the P388 dose of 0.4 (mg/kg/day); type: functional, Mus musculus; summary of the method: as §5
# P388 [37] = experiment: Antitumor activity in vivo expressed as the percentage increase in life span at the P388 dose of 0.3 (mg/kg/day); type: functional, Mus musculus; summary of the method: as §5
# [38] = system: Lewis lung carcinoma cell line; experiment: Percentage inhibition of tumor growth at the lewis lung dose of 0.3 (mg/kg/ day); type: functional, Mus musculus; summary of the method: as §4
# [39] = system: Lewis lung carcinoma cell line; experiment: Percentage inhibition of tumor growth at the lewis lung dose of 1.3 (mg/kg/ day); (p<0001); type: functional, Mus musculus; summary of the method: as §4
# [40] = system: Lewis lung carcinoma cell line; experiment: Percentage inhibition of tumor growth at the lewis lung dose of 2.3 (mg/kg/ day); (p<0001); type: functional, Mus musculus; summary of the method: as §4
# L1210 [41] = experiment: The number of mice survived for 30 days at the dose of 40 (mg/kg/day); type: functional, Mus musculus
# L1210 [42] = experiment: Antitumor activity in vivo expressed as the percentage increase in life span at the dose of 40 (mg/kg/day); type: functional, Mus musculus
smiles,measurement,setting,value
COc1cc([C@@H]2c3cc4c(cc3[C@@H](CCN3CCC(N5CCCCC5)CC3)C3COC(=O)[C@@H]32)OCO4)cc(OC)c1O.Cl.Cl (some centres undefined),EC50,ACHN,1.1 µg/mL
same,EC50,A549,1 µg/mL
same,EC50,[1],13 µg/mL
same,EC50,COLO 320DM [2],2.1 µg/mL
same,EC50,Homo sapiens,0.31 µg/mL
same,EC50,[3],0.18 µg/mL
same,EC50,[4],2.7 µg/mL
same,Survivors,L1210 [5],6
same,ILS max,L1210 [6],102%
same,ILS max,[7],43%
same,ILS max,[8],63%
same,ILS max,[9],133%
same,ILS max,[10],-13%
same,ILS max,[11],-44%
same,bwc,[12],0.3 g
same,bwc,[13],-0.5 g
same,Inhibition,[14],40%
same,Inhibition,[15],50%
same,Inhibition,[16],91%
same,bwc,[17],-1.6 g
same,bwc,[18],-4.1 g
same,IC50,P388 [19],0.0033 µM
same,ILS max,P388 [20],143%
same,ILS max,P388 [21],202%
same,ILS max,P388 [22],231%
same,EC50,[23],4 µg/mL
same,EC50,[24],35 µg/mL
same,EC50,SBC-3,0.16 µg/mL
same,IC50,[25],29.8 µM
same,IC50,Tubulin,> 167 µM
COc1cc([C@@H]2c3cc4c(cc3[C@@H](CCN3CCN(C)CC3)C3COC(=O)[C@@H]32)OCO4)cc(OC)c1O.Cl.Cl (some centres undefined),EC50,ACHN,2 µg/mL
same,EC50,A549,0.76 µg/mL
same,EC50,[1],9.3 µg/mL
same,EC50,COLO 320DM [26],0.99 µg/mL
same,EC50,Homo sapiens,0.13 µg/mL
same,EC50,[3],0.25 µg/mL
same,EC50,[4],1.6 µg/mL
same,Survivors,L1210 [27],1
same,ILS max,L1210 [28],140%
same,ILS max,[29],24%
same,ILS max,[30],67%
same,ILS max,[31],91%
same,ILS max,[32],127%
same,bwc,[33],0.9 g
same,bwc,[34],0.3 g
same,bwc,[12],-0.9 g
same,bwc,[35],-3.3 g
same,IC50,P388 [19],0.003 µM
same,ILS max,P388 [36],112%
same,ILS max,P388 [20],182%
same,ILS max,P388 [37],67%
same,EC50,[23],2.9 µg/mL
same,EC50,[24],5.8 µg/mL
same,EC50,SBC-3,0.28 µg/mL
same,IC50,[25],33.6 µM
same,IC50,Tubulin,> 132 µM
same,Inhibition,[38],37%
same,Inhibition,[39],81%
same,Inhibition,[40],96%
COc1cc([C@@H]2c3cc4c(cc3[C@@H](CCN(C)N(C)C)C3COC(=O)[C@@H]32)OCO4)cc(OC)c1O.Cl (some centres undefined),Survivors,L1210 [41],6
same,ILS max,L1210 [42],74%
same,IC50,P388 [19],0.02 µM
same,IC50,[25],58.3 µM
same,IC50,Tubulin,> 100 µM
